{"source": "ChEMBL document CHEMBL1157852", "about": "“Modulation of doxorubicin activity in cancer cells by conjugation with fatty acyl and terpenyl hydrazones” (Eur J Med Chem, 2010)", "key": {"Nucleic Acid": {"system": "Nucleic Acid", "assay": "Binding affinity to Escherichia coli pBR322 DNA assessed as effect on DNA electrophoretic mobility at 5 to 25 uM after 24 hrs", "type": "nucleic-acid assay", "in_short": "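pBR322 plasmid DNA from a TE stock incubated with compound at 0, 5, 10 and 25 µM, in the dark at 37 °C for 24 h. Samples run on 1% agarose gel in 0.5× TBE for 4 h at 66 V. Read-out: shifts in mobility of the open circular and covalently closed circular forms.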"}, "[1]": {"assay": "Cytotoxicity against human 518A2 cells after 24 hrs by MTT assay", "type": "functional, cell-based", "conditions": "518A2, 24 h", "in_short": "(§1)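 MTT assay. Cells seeded and cultured 24 h, then exposed to compound for 24, 48 or 72 h. MTT added to a final 0.05% (HL-60, 518A2) or 0.1% (KB-V1, MCF-7) for 2 h. Formazan dissolved in 10% SDS/DMSO with 0.6% acetic acid; absorbance read at 570 nm against 630 nm background. Viability taken relative to untreated controls (100%). IC50 from concentration-response curves, mean ± SD of four independent experiments.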"}, "[2]": {"assay": "Cytotoxicity against human 518A2 cells after 72 hrs by MTT assay", "type": "functional, cell-based", "conditions": "518A2, 72 h", "in_short": "as §1"}, "HL-60 [3]": {"system": "HL-60", "assay": "Cytotoxicity against human HL60 cells after 24 hrs by MTT assay", "type": "functional, cell-based", "conditions": "HL-60, 24 h", "in_short": "as §1"}, "[4]": {"assay": "Cytotoxicity against human vinblastine-resistant KBV1 cells after 24 hrs by MTT assay", "type": "functional, cell-based", "conditions": "KB-V1, 24 h", "in_short": "as §1"}, "[5]": {"assay": "Cytotoxicity against human vinblastine-resistant KBV1 cells after 48 hrs by MTT assay", "type": "functional, cell-based", "conditions": "KB-V1, 48 h", "in_short": "as §1"}, "[6]": {"assay": "Cytotoxicity against human vinblastine-resistant KBV1 cells after 72 hrs by MTT assay", "type": "functional, cell-based", "conditions": "KB-V1, 72 h", "in_short": "as §1"}, "MCF7 [7]": {"system": "MCF7", "assay": "Cytotoxicity against human topotecan-resistant MCF7 cells after 24 hrs by MTT assay", "type": "functional, cell-based", "conditions": "MCF7, 24 h", "in_short": "as §1"}, "MCF7 [8]": {"system": "MCF7", "assay": "Cytotoxicity against human topotecan-resistant MCF7 cells after 48 hrs by MTT assay", "type": "functional, cell-based", "conditions": "MCF7, 48 h", "in_short": "as §1"}, "MCF7 [9]": {"system": "MCF7", "assay": "Cytotoxicity against human topotecan-resistant MCF7 cells after 72 hrs by MTT assay", "type": "functional, cell-based", "conditions": "MCF7, 72 h", "in_short": "as §1"}, "MCF7 [10]": {"system": "MCF7", "assay": "Cytotoxicity against human topotecan-resistant MCF7 cells after 72 hrs by MTT assay in presence of […] BCRP inhibitor fumitremorgin C", "type": "functional, cell-based", "conditions": "MCF7, 72 h", "in_short": "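MCF-7/Topo cells grown in E-MEM with 2.2 g/L NaHCO₃, 110 mg/L sodium pyruvate and 5% FCS. Cells were seeded, cultured 24 h, given fumitremorgin C, then exposed to compound for 72 h. MTT was added (final 0.1%) for 2 h, medium discarded, and formazan dissolved in 10% SDS/DMSO with 0.6% acetic acid. A570 (630 background) read versus untreated controls; IC50 from concentration-response curves; four independent experiments, mean ± SD.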"}, "MCF7 [11]": {"system": "MCF7", "assay": "Ratio of compound IC50 to doxorubicin IC50 for human doxorubicin-resistant MCF7 cells", "type": "functional"}, "HL-60 [12]": {"system": "HL-60", "assay": "Induction of apoptosis in human HL60 cells assessed as DNA ladder formation at 5 uM after 24 hrs by agarose gel electrophoresis", "type": "functional, cell-based", "in_short": "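HL-60 cells incubated with 5 µM compound for 24 h, then examined for DNA ladder patterns.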"}, "HL-60 [13]": {"system": "HL-60", "assay": "Induction of apoptosis in human HL60 cells assessed as increase of caspase 3 activity at 5 uM after 4 hrs by luminometric assay", "type": "functional, cell-based", "in_short": "(§2)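 HL-60 and 518A2 cells treated with 5 µM compound and sampled at intervals from 1 to 24 h. Lysed in 50 mM Tris-HCl pH 7.4, 150 mM NaCl, 1% Triton X-100 with protease inhibitors for 15 min at 4 °C, spun at 800 g. Protein measured by Bradford. Caspase-3/7, -8 and -9 activities read with luminogenic peptide substrates; reported as relative luminescence.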"}, "HL-60 [14]": {"system": "HL-60", "assay": "Induction of apoptosis in human HL60 cells assessed as increase of caspase 3 activity at 5 uM after 12 hrs by luminometric assay", "type": "functional, cell-based", "in_short": "as §2"}, "HL-60 [15]": {"system": "HL-60", "assay": "Induction of apoptosis in human HL60 cells assessed as increase of caspase 8 activity at 5 uM after 4 to 24 hrs by luminometric assay", "type": "functional, cell-based", "in_short": "as §2"}, "HL-60 [16]": {"system": "HL-60", "assay": "Induction of apoptosis in human HL60 cells assessed as increase of caspase 9 activity at 5 uM after 8 hrs by luminometric assay", "type": "functional, cell-based", "in_short": "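HL-60 leukaemia cells were treated with test compound and sampled at intervals from 1 to 24 h. Protein was measured by Bradford. Caspase-9 (Caspase-Glo 8 for line 1) was read from a luminogenic peptide substrate as relative luminescence.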"}, "518A2 [17]": {"system": "518A2", "assay": "Induction of apoptosis in human 518A2 cells assessed as increase of caspase 9 activity at 5 uM after 8 to 12 hrs by luminometric assay", "type": "functional, cell-based", "in_short": "as §2"}, "HL-60 [18]": {"system": "HL-60", "assay": "Induction of apoptosis in human HL60 cells assessed as increase of ratio of Bax to Bcl-2 mRNA expression at 5 uM after 6 to 18 hrs by RT-PCR analysis", "type": "functional, cell-based", "in_short": "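Real-time PCR of bax and bcl-2 mRNA in HL-60 cells after 6 h and 18 h exposure to test compound. Each gene was normalised to GAPDH, and the bax/bcl-2 expression ratio was reported.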"}, "518A2 [19]": {"system": "518A2", "assay": "Induction of apoptosis in human 518A2 cells assessed as increase of ratio of Bax to Bcl-2 mRNA expression at 5 uM after 6 to 18 hrs by RT-PCR analysis", "type": "functional, cell-based", "in_short": "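518A2 cells exposed to 5 µM compound for 6 h or 18 h. bax and bcl-2 mRNA quantified by real-time PCR, normalised to GAPDH, and expressed as the bax/bcl-2 ratio.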"}, "518A2 [20]": {"system": "518A2", "assay": "Induction of apoptosis in human 518A2 cells assessed as appearance of intact mitochondria in cytosol at 5 uM after 18 hrs using JC1 dye relative to control", "type": "functional", "in_short": "(§3)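 Mitochondrial membrane potential measured with JC-1. Cells exposed to 5 µM compound for 6 or 18 h, pelleted at 400 g, stained with 0.2× JC-1 at 37 °C for 15 min (HL-60) or 35 min (518A2), washed and resuspended in PBS. Red fluorescence (ex 585/em 590 nm) and green (ex 510/em 527 nm) read; red/green ratio relative to untreated controls (100%). Mean ± SD, four independent experiments.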"}, "HL-60 [21]": {"system": "HL-60", "assay": "Induction of apoptosis in human HL60 cells assessed as appearance of intact mitochondria in cytosol at 5 uM after 6 hrs using JC1 dye relative to control", "type": "functional", "in_short": "as §3"}, "HL-60 [22]": {"system": "HL-60", "assay": "Induction of apoptosis in human HL60 cells assessed as appearance of intact mitochondria in cytosol at 5 uM after 18 hrs using JC1 dye relative to control", "type": "functional", "in_short": "as §3"}, "[23]": {"assay": "Cytotoxicity against human 518A2 cells assessed as increase in ROS production at 5 uM after 24 hrs by NBT reduction assay relative to control", "type": "functional", "in_short": "(§4)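 NBT assay. HL-60 cells (0.5×10⁶/mL) or trypsinised 518A2 cells (5×10⁴/mL) pre-incubated 24 h at 37 °C, then given compound at a final 5 µM for 24 or 72 h. Medium removed; cells incubated with 0.1% NBT for 1 h (HL-60) or 4 h (518A2). Diformazan dissolved in 2 M KOH/DMSO; A630 read against 405 nm. Given as % of untreated controls; double quadruplicates.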"}, "HL-60 [24]": {"system": "HL-60", "assay": "Cytotoxicity against human HL60 cells assessed as increase in ROS production at 5 uM after 24 hrs by NBT reduction assay relative to control", "type": "functional", "in_short": "as §4"}, "HL-60 [25]": {"system": "HL-60", "assay": "Cytotoxicity against human HL60 cells assessed as increase in ROS production at 5 uM after 72 hrs by NBT reduction assay relative to control", "type": "functional", "in_short": "as §4"}}, "note": "The source made the active and inactive calls. The rule behind the calls is not given here.", "data": [{"smiles": "COc1cccc2c1C(=O)c1c(O)c3c(c(O)c1C2=O)C[C@@](O)(/C(CO)=N/NC(=O)CCCCCCCCCCC(=O)O[C@@H]1C[C@H](C)CC[C@H]1C(C)C)C[C@@H]3O[C@H]1C[C@H](N)[C@H](O)[C@H](C)O1.Cl", "values": [{"measurement": "Activity", "setting": "Nucleic Acid", "result": "Active"}, {"measurement": "IC50", "setting": "[1]", "result": 230, "unit": "nM"}, {"measurement": "IC50", "setting": "[2]", "result": 60, "unit": "nM"}, {"measurement": "IC50", "setting": "HL-60 [3]", "result": 300, "unit": "nM"}, {"measurement": "IC50", "setting": "[4]", "result": 30500, "unit": "nM"}, {"measurement": "IC50", "setting": "[5]", "result": 17100, "unit": "nM"}, {"measurement": "IC50", "setting": "[6]", "result": 8800, "unit": "nM"}, {"measurement": "IC50", "setting": "MCF7 [7]", "result": 7100, "unit": "nM"}, {"measurement": "IC50", "setting": "MCF7 [8]", "result": 2600, "unit": "nM"}, {"measurement": "IC50", "setting": "MCF7 [9]", "result": 2600, "unit": "nM"}, {"measurement": "IC50", "setting": "MCF7 [10]", "result": 90, "unit": "nM"}, {"measurement": "Ratio IC50", "setting": "MCF7 [11]", "result": 1.6}, {"measurement": "Activity", "setting": "HL-60 [12]", "result": "Active"}, {"measurement": "Activity", "setting": "HL-60 [13]", "result": "Active"}, {"measurement": "Activity", "setting": "HL-60 [14]", "result": "Active"}, {"measurement": "Activity", "setting": "HL-60 [15]", "result": "Active"}, {"measurement": "Activity", "setting": "HL-60 [16]", "result": "Active"}, {"measurement": "Activity", "setting": "518A2 [17]", "result": "Active"}, {"measurement": "Activity", "setting": "HL-60 [18]", "result": "Active"}, {"measurement": "Activity", "setting": "518A2 [19]", "result": "Active"}, {"measurement": "Activity", "setting": "518A2 [20]", "result": 71, "unit": "%"}, {"measurement": "Activity", "setting": "HL-60 [21]", "result": 90, "unit": "%"}, {"measurement": "Activity", "setting": "HL-60 [22]", "result": 23, "unit": "%"}, {"measurement": "Activity", "setting": "[23]", "result": 3.3, "unit": "%"}, {"measurement": "Activity", "setting": "HL-60 [24]", "result": 3.8, "unit": "%"}, {"measurement": "Activity", "setting": "HL-60 [25]", "result": 5.9, "unit": "%"}]}]}
